Assay outcomes from PubChem.
Rows were chosen to be rich in hits. Some 1.1% of all compounds tested hit in one or more screens of this group.
PMI activator – activators of human phosphomannose isomerase; actives 0.005% (n = 190,000); purified human PMI, coupled resazurin fluorescence, 20 min; stronger effect = higher value; 1 = vehicle control, 0 substrate-free wells; activation factor at 20 µM;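 active = activation factor of 2 or more at 20 µM, relative to plate controls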
Target sequence (P34949 whole entry, looked up): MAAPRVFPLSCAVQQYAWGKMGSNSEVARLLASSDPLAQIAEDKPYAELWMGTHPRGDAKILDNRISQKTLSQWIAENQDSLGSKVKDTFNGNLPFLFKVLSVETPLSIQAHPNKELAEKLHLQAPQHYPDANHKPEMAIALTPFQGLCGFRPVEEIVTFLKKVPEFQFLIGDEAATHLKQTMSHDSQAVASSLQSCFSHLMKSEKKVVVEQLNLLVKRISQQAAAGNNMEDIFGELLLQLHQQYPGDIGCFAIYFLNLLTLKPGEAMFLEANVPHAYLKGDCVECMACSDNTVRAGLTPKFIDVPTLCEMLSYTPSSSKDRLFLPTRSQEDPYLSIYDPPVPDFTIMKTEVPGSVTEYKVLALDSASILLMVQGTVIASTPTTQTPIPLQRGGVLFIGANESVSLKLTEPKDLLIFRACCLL
PMI act satM6P – increases human PMI activity with near-saturating mannose 6-phosphate; P34949; coupled PMI enzyme assay, resazurin fluorescence, 20 min; stronger effect = higher value; 1 = untreated enzyme, 0 = substrate-free blank; activation factor at 20 µM; actives 0.34% (n = 190,000); AID 1216;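 active = activation factor of 2 or more at 20 µM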
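Technique: Diaphorase-driven resazurin-to-resorufin fluorescence, excitation 544, emission 590 nm | Assay system: Human PMI in coupled enzyme assay | Times: Enzyme reaction with compound 20 min at room temperature | Medium: HEPES-buffered pH 7.4 with magnesium and detergent | Reagent: Mannose-6-phosphate 1.0 mM (near-saturating) plus 0.22 mM NADP+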
Diaphorase act – counter-screen for diaphorase-based assays: diaphorase activators and chemical reducers; AID 1229; activation factor at 20 µM; actives 0.005% (n = 190,000); Diaphorase/resazurin coupled assay, resorufin fluorescence, 16 min; stronger effect = higher value; 1 = vehicle wells, 0 = NADH-free wells;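 active = diaphorase activity raised at least twofold by the compound at 20 µM; inactive = activation factor below 2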
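Material: Clostridium kluyveri diaphorase, purified enzyme; Quantity: enzyme 0.07 U/mL final; Medium: HEPES pH 7.4 buffer with MgCl2 and Tween 20; Dosing: single compound dose of 20 µM, 1% DMSO final; Schedule: 16 min reaction at room temperature; Measured by: red resorufin fluorescence at 544/590 nm excitation/emission.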
Diaphorase inh – counter-screen for diaphorase-based assays: diaphorase inhibitors and chemical oxidizers; diaphorase resazurin-to-resorufin fluorescence, NADH, 16 min; bacterial (C. kluyveri) enzyme, not human; inhibition, % at 20 µM; actives 0.69% (n = 190,000);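 active = primary screen inhibition at 20 µM above a set limit, cut at about 50% in these data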;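 note: plate controls were DMSO with full reaction for no effect and wells lacking NADH for full effect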
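Assay system: diaphorase enzyme from Clostridium kluyveri. Quantity: enzyme working solution with 0.14 U/mL diaphorase. Schedule: reaction incubation of 16 min at room temperature. Technique: resorufin fluorescence, excitation 544 nm, emission 590 nm. Controls: No-NADH positive control and DMSO neutral control.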
G6PDH CS – inhibits Leuconostoc G6PDH, flagging false hits in G6PDH-based assays; Purified L. mesenteroides G6PDH, diaphorase/resazurin coupled fluorescence, 45 min; actives 0.12% (n = 200,000); inhibition, % at 5 µM; in the data active = inhibition above about 50%
Numbers without * were called inactive.

Results for CN=c1scc(-c2ccc(F)cc2)n1/N=C/c1ccc(O)c(O)c1 ?
PMI activator: 0.5; PMI act satM6P: 0.8; Diaphorase act: 0.5; Diaphorase inh: 50.4*; G6PDH CS: 17.8

Results for COc1ccc(N2CCN(C(=O)c3c(C)nn(-c4ccccc4)c3C)CC2)cc1 ?
PMI activator: 1; PMI act satM6P: 1; Diaphorase act: 0.9; Diaphorase inh: 7.9; G6PDH CS: 6.6

Results for O=C(O)c1cc(Cl)c2c(c1)[C@@H]1C=CC[C@@H]1[C@H](c1ccc(S(=O)(=O)N3CCOCC3)cc1)N2 ?
PMI activator: 1.4; PMI act satM6P: 1.7; Diaphorase act: 0.7; Diaphorase inh: 34.1; G6PDH CS: 9.8

What do the screens show for `CN1C(=O)/C(=C\C=C2/CCCN2C)N(C)C1=S`?
PMI activator: 0.5; PMI act satM6P: 0.7; Diaphorase act: 0.5; Diaphorase inh: 51.5*; G6PDH CS: 5.9

How did CCCN(CCC)C(=O)CSc1nc2n[nH]c(C)c2c(=N)n1-c1ccc(OC)cc1 do in these assays?
PMI activator: 0.9; PMI act satM6P: 1; Diaphorase act: 1; Diaphorase inh: 3.5; G6PDH CS: 2.0

What do the screens show for `O=[N+]([O-])c1cc(/C=N/n2c(-c3cccnc3)n[nH]c2=S)ccc1Cl`?
PMI activator: 0.9; PMI act satM6P: 0.9; Diaphorase act: 0.5; Diaphorase inh: 51.0*; G6PDH CS: 2.2

What do the screens show for `Cc1cc(C)c2c(c1)C1C=CCC1C(c1ccc(S(=O)(=O)N3CCOCC3)cc1)N2` (stereo unspecified)?
PMI activator: 1.4; PMI act satM6P: 2.2*; Diaphorase act: 0.8; Diaphorase inh: 20.0; G6PDH CS: 2.5

What do the screens show for `O=c1[nH]c2ccccc2c(O)c1O`?
PMI activator: 0.3; PMI act satM6P: 0.2; Diaphorase act: 0.3; Diaphorase inh: 72.4*; G6PDH CS: 15.2

What do the screens show for `Cc1ccccc1Nc1c(F)c(F)c(F)c(F)c1C(=O)O`?
PMI activator: 1.1; PMI act satM6P: 1; Diaphorase act: 0.8; Diaphorase inh: 23.2; G6PDH CS: 5.0

How did COc1ccc(/C=C2\N=C(SC)SC2=O)cc1OC do in these assays?
PMI activator: 0.9; PMI act satM6P: 1; Diaphorase act: 0.9; Diaphorase inh: 13.7; G6PDH CS: 3.6

How did COc1ccc(OC)c2[nH]c(=O)c(CCNC(=O)c3cc4ccccc4o3)cc12 do in these assays?
PMI activator: 0.8; PMI act satM6P: 0.8; Diaphorase act: 0.4; Diaphorase inh: 58.5*; G6PDH CS: -37.2

What do the screens show for `Nc1nn2c(-c3ccccc3)cc(=O)[nH]c2c1N=Nc1ccc(O)cc1`?
PMI activator: 0.6; PMI act satM6P: 0.4; Diaphorase act: 0.5; Diaphorase inh: 54.4*; G6PDH CS: 24.1

Results for CCOC(=O)C1=C(O)/C(=C\c2ccc(CNS(=O)(=O)c3ccc(Br)cc3)o2)N=C1C ?
PMI activator: 1.3; PMI act satM6P: 1.4; Diaphorase act: 0.5; Diaphorase inh: 52.5*; G6PDH CS: -4.4

What do the screens show for `Nc1nn2c(-c3ccccc3)cc(=O)[nH]c2c1N=Nc1ccc(Br)cc1`?
PMI activator: 1; PMI act satM6P: 0.9; Diaphorase act: 0.7; Diaphorase inh: 31.5; G6PDH CS: 11.9

Results for CC/C(=C/c1sc2ccccc2[n+]1CC)SC ?
PMI activator: 1.7; PMI act satM6P: 2*; Diaphorase act: 0.9; Diaphorase inh: 6.7; G6PDH CS: -9.8

Results for COc1cccc(C(=O)NCCSc2ccc(C)cc2)c1 ?
PMI activator: 1.2; PMI act satM6P: 1.2; Diaphorase act: 0.9; Diaphorase inh: 5.9; G6PDH CS: 24.4

What do the screens show for `Nc1c(C(=O)NCC2CCCO2)sc2nc3c(c(-c4ccco4)c12)CC/C3=C\c1ccco1` (stereo unspecified)?
PMI activator: 1.2; PMI act satM6P: 1; Diaphorase act: 0.1; Diaphorase inh: 89.3*; G6PDH CS: 8.9

What do the screens show for `COc1ccc(N=Nc2nc3cc(Br)c(Br)cc3n2C)c(OC)c1`?
PMI activator: 1.6; PMI act satM6P: 2.1*; Diaphorase act: 0.9; Diaphorase inh: 14.1; G6PDH CS: -5.8
